Test results reported in ChEMBL document CHEMBL1138257, “Synthesis and biological evaluation of a fluorine-18 derivative of dasatinib” (J Med Chem, 2007).

Key:
[1] = cells; conditions: Homo sapiens, M-07e
[2] = cells; conditions: Homo sapiens
[3] = tested on: K562; assay: cells; conditions: Homo sapiens
[4] = tested on: Mus musculus; assay: Toxicity in B6D2F1 mouse at 0.1 mg/kg, iv; type: organism-based; design: dose 0.1 mg/kg, route intravenous; conditions: in vivo
[5] = biological target: Receptor-type tyrosine-protein kinase FLT3 (Homo sapiens) (UniProt P36888); assay: Inhibition of FLT3; conditions: concentration not given here
[6] = biological target: Hepatocyte growth factor receptor (Homo sapiens) (UniProt P08581); assay: Inhibition of Met kinase at 10 nM
In short: (§1)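 Part of a 21-kinase inhibition panel, tested at a single inhibitor concentration of 10 nM.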

[7] = biological target: Ephrin type-A receptor 2 (Homo sapiens) (UniProt P29317); assay: Inhibition of EphA2 at 10 nM
In short: as §1

[8] = biological target: T1, Ephrin type-B receptor 4 (Homo sapiens) (UniProt P54760); assay: Inhibition of EphB4 at 10 nM
T1 sequence (whole entry): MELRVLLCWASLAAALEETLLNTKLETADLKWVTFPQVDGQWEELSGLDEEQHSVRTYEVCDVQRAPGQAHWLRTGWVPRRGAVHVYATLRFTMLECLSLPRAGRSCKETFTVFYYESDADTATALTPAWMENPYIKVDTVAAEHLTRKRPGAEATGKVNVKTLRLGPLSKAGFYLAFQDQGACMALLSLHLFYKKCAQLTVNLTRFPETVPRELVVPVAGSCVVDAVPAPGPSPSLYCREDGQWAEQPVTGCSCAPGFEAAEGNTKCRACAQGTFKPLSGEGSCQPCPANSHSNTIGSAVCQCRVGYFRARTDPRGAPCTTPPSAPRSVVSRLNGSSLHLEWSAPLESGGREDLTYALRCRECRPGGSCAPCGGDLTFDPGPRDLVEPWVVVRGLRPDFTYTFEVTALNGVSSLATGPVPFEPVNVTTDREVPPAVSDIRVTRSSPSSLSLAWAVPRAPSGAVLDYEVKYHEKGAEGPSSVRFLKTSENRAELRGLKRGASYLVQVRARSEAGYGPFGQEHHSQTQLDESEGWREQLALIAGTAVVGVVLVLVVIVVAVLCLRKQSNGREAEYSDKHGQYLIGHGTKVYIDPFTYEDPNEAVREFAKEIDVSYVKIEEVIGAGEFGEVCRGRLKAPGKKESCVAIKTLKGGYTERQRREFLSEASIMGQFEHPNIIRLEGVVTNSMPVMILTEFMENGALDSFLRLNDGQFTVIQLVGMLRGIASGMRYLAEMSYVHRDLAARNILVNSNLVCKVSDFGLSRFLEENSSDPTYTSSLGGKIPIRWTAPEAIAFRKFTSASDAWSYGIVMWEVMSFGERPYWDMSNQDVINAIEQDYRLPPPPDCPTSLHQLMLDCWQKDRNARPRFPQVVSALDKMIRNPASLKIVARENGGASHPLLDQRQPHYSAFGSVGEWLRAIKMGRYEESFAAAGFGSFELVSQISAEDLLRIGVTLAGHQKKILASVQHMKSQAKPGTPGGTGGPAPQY
In short: as §1

[9] = biological target: T2, Tyrosine-protein kinase receptor TYRO3 (Homo sapiens) (UniProt Q06418); assay: Inhibition of TYRO3 at 10 nM
T2 sequence (whole entry): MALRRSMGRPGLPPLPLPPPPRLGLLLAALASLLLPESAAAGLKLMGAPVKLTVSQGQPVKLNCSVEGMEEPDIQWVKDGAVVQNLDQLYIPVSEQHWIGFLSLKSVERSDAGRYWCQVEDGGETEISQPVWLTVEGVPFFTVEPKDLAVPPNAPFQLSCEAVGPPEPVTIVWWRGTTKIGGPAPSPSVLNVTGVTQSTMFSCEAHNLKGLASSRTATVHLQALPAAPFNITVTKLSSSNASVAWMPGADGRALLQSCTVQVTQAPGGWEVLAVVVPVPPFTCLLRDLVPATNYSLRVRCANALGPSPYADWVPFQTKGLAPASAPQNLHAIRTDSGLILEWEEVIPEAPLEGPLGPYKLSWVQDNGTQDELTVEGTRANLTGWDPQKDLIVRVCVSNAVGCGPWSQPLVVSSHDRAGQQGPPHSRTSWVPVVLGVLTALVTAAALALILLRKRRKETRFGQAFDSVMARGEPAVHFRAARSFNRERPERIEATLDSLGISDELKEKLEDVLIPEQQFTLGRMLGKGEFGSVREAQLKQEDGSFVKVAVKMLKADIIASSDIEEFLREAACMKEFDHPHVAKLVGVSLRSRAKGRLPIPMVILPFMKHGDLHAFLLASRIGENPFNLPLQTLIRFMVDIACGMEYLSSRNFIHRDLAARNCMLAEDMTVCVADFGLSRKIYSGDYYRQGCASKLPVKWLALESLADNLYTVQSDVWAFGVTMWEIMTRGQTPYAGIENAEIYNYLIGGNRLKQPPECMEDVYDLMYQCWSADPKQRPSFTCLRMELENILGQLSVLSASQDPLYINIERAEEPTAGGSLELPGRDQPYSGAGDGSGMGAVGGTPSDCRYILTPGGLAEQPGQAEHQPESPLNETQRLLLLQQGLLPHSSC
In short: (§2)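 Single-concentration test at 10 nM within a panel of 21 kinases.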

[10] = biological target: Tyrosine-protein kinase CSK (Homo sapiens) (UniProt P41240); assay: Inhibition of CSK at 10 nM
In short: as §1

[11] = biological target: Vascular endothelial growth factor receptor 2 (Homo sapiens) (UniProt P35968); assay: Inhibition of KDR at 10 nM
In short: as §1

[12] = biological target: T3, Tyrosine-protein kinase JAK3 (Homo sapiens) (UniProt P52333); assay: Inhibition of JAK3 at 10 nM
T3 sequence (whole entry): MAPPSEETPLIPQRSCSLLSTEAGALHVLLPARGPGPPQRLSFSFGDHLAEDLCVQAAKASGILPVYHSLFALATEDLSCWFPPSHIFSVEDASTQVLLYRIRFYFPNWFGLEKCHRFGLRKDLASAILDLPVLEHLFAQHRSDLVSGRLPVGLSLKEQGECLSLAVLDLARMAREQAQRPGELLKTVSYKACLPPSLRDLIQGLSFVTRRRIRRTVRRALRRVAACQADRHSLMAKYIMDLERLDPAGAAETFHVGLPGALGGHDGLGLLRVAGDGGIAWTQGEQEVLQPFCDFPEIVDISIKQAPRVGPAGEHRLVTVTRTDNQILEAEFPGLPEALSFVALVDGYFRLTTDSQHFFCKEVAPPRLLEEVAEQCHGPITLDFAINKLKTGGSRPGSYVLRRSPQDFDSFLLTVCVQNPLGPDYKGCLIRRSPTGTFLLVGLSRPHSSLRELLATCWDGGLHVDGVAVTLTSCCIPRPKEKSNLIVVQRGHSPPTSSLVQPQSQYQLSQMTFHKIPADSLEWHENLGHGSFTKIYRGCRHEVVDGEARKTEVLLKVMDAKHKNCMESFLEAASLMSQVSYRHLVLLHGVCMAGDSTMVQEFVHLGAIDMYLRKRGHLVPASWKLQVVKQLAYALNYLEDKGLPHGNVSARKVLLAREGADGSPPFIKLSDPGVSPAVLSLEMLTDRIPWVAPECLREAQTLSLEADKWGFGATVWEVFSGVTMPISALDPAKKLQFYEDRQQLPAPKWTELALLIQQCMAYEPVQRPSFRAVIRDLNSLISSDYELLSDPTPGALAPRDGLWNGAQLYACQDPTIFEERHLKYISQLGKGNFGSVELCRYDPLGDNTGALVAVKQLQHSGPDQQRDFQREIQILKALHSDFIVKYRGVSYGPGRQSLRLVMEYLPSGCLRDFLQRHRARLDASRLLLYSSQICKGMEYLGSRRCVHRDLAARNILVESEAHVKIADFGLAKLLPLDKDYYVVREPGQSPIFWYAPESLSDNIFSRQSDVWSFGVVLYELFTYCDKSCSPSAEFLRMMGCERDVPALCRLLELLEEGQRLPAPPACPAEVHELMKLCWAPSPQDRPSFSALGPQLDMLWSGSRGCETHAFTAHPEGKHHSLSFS
In short: as §2

[13] = biological target: Activated CDC42 kinase 1 (Homo sapiens) (UniProt Q07912); assay: Inhibition of ACK at 10 nM
In short: as §2

[14] = biological target: Proto-oncogene tyrosine-protein kinase Src (Homo sapiens) (UniProt P12931); conditions: 10 nM
[15] = biological target: T4, Tyrosine-protein kinase Tec (Homo sapiens) (UniProt P42680); assay: Inhibition of TEC at 10 nM
T4 sequence (whole entry): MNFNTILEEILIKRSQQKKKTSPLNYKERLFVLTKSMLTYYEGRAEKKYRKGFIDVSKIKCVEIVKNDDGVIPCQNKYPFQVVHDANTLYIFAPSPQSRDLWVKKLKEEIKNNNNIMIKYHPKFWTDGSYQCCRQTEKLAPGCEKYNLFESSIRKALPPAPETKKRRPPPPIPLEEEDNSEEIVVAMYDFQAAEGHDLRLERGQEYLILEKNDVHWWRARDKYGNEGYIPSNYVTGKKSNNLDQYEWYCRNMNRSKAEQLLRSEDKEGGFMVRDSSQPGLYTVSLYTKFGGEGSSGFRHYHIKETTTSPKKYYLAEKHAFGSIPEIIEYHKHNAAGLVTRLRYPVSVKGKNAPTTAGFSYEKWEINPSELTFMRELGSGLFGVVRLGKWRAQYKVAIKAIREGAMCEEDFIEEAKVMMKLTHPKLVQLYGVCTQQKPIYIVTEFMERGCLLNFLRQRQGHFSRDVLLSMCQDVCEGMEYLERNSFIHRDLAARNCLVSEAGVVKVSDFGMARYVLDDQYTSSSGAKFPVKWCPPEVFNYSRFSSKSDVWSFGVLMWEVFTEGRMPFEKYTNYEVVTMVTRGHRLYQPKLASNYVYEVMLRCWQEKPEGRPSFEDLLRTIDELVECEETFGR
In short: as §1

[16] = biological target: Platelet-derived growth factor receptor alpha (Homo sapiens) (UniProt P16234); assay: Inhibition of PDGFRalpha at 10 nM
In short: as §1

[17] = tested on: Mus musculus; assay: Biodistribution in tumor of human K562 cells xenografted iv dosed mouse; type: ADME, organism-based; conditions: in vivo
In short: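 Three athymic mice carried subcutaneous K562 xenografts in the right shoulder. [18F] tracer (14 ± 1 MBq, 375 ± 25 µCi) was formulated in 5% BSA in saline, sterile filtered and given by tail vein. MicroPET imaging started 60 min post-injection with a 15 min exposure. Tumor uptake was expressed as % injected dose by region-of-interest analysis.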

Receptor-type tyrosine-protein kinase FLT3 (Homo sapiens), sequence (P36888 whole entry): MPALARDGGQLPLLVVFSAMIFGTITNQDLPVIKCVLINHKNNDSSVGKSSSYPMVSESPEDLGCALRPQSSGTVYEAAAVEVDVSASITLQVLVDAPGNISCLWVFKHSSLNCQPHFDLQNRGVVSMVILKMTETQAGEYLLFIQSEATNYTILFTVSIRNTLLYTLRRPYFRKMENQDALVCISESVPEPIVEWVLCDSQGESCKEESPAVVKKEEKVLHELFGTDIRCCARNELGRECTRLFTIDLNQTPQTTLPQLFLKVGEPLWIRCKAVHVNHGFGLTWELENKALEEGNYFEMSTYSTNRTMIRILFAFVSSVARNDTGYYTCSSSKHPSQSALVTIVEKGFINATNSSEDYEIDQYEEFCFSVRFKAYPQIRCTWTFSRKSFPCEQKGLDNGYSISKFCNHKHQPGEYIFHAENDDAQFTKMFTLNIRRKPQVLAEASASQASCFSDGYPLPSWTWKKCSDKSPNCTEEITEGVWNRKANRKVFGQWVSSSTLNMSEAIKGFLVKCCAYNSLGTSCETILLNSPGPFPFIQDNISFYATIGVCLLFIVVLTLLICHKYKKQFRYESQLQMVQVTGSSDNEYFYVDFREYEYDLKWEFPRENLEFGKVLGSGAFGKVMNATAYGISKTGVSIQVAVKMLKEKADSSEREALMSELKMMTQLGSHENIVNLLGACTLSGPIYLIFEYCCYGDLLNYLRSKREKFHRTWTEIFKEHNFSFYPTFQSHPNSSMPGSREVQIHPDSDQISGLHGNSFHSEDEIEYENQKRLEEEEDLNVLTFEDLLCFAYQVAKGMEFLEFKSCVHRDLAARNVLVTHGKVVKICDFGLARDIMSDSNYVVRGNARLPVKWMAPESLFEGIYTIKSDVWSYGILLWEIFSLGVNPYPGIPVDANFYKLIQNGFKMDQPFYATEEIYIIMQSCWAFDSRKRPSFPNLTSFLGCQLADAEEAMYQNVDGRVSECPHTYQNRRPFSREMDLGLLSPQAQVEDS
Proto-oncogene tyrosine-protein kinase Src (Homo sapiens), sequence (P12931 2-536 limits assumed): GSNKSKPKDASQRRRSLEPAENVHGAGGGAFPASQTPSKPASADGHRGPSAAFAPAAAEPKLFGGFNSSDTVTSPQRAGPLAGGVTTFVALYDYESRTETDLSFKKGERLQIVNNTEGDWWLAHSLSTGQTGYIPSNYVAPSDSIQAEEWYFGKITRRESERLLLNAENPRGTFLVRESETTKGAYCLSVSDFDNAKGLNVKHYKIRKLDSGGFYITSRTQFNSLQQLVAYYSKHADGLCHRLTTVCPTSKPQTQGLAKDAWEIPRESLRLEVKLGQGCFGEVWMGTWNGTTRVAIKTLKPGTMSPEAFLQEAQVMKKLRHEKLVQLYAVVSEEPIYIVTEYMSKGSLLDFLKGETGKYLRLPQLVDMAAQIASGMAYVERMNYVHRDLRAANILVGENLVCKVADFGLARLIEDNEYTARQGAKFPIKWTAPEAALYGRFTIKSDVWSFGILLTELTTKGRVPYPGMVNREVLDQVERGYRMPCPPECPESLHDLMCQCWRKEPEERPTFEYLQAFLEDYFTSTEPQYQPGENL
Hepatocyte growth factor receptor (Homo sapiens), sequence (P08581 whole entry): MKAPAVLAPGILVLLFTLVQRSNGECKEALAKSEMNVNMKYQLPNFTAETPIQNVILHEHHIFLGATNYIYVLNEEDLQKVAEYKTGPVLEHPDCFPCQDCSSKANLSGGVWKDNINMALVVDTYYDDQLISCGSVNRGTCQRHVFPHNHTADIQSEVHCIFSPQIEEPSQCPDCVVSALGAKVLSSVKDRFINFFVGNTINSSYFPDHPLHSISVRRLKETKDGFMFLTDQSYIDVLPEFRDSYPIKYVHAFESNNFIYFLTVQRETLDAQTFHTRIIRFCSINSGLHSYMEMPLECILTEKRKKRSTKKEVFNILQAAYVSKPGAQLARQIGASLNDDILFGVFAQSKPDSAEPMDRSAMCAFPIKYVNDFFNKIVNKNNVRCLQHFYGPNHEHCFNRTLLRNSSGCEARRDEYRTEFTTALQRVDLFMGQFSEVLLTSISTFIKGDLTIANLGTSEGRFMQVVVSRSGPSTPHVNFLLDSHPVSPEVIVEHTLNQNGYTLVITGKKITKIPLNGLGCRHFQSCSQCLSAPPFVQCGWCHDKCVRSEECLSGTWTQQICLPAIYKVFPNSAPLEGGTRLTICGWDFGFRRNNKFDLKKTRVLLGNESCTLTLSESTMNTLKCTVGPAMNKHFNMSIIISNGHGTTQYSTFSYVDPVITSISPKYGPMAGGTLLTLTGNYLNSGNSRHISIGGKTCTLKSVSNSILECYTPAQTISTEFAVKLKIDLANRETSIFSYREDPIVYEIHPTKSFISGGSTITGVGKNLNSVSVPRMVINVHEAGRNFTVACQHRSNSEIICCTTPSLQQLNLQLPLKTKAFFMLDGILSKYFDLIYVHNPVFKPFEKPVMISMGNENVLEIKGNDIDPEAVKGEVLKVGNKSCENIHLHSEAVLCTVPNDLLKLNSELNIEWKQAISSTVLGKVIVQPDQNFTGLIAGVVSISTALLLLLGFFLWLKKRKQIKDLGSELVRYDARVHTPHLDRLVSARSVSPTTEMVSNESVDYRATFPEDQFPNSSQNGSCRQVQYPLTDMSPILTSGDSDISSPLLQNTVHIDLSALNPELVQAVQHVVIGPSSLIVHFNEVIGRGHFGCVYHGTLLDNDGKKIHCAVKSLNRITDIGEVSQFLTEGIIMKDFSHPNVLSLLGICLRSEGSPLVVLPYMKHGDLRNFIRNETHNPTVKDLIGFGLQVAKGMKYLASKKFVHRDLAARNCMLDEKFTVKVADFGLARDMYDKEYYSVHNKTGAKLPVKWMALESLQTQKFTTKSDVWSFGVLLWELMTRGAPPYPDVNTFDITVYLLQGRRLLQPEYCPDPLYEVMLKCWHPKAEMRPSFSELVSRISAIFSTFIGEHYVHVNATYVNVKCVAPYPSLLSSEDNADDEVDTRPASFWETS
Platelet-derived growth factor receptor alpha (Homo sapiens), sequence (P16234 whole entry): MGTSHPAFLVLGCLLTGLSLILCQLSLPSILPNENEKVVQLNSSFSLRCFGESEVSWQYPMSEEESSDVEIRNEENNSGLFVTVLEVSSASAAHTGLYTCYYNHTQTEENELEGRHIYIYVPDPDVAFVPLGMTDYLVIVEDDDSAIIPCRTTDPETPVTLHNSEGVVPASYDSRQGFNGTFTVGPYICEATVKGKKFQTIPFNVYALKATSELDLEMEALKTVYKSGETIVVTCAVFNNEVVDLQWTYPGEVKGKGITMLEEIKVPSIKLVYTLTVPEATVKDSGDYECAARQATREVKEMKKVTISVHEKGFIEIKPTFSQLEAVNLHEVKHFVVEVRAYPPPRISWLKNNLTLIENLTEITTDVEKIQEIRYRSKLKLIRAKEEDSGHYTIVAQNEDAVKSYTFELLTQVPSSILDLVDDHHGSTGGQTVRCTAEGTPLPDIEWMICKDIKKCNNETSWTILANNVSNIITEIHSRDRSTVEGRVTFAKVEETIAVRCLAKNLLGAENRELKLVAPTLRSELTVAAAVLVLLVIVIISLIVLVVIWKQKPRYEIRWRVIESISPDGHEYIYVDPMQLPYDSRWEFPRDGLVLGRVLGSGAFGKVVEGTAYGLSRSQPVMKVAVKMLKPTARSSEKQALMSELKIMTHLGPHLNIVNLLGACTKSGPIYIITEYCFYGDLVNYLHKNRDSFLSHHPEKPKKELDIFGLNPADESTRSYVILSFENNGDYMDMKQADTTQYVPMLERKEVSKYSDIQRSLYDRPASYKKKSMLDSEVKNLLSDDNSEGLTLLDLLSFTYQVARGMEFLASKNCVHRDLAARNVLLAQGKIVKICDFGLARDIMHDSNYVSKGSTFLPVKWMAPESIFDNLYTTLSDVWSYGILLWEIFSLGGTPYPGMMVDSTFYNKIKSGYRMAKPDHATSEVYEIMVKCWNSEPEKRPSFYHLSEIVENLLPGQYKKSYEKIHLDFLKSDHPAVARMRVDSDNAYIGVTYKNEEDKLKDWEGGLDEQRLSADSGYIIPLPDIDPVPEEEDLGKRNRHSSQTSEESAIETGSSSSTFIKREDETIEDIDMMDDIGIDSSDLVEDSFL
Ephrin type-A receptor 2 (Homo sapiens), sequence (P29317 whole entry): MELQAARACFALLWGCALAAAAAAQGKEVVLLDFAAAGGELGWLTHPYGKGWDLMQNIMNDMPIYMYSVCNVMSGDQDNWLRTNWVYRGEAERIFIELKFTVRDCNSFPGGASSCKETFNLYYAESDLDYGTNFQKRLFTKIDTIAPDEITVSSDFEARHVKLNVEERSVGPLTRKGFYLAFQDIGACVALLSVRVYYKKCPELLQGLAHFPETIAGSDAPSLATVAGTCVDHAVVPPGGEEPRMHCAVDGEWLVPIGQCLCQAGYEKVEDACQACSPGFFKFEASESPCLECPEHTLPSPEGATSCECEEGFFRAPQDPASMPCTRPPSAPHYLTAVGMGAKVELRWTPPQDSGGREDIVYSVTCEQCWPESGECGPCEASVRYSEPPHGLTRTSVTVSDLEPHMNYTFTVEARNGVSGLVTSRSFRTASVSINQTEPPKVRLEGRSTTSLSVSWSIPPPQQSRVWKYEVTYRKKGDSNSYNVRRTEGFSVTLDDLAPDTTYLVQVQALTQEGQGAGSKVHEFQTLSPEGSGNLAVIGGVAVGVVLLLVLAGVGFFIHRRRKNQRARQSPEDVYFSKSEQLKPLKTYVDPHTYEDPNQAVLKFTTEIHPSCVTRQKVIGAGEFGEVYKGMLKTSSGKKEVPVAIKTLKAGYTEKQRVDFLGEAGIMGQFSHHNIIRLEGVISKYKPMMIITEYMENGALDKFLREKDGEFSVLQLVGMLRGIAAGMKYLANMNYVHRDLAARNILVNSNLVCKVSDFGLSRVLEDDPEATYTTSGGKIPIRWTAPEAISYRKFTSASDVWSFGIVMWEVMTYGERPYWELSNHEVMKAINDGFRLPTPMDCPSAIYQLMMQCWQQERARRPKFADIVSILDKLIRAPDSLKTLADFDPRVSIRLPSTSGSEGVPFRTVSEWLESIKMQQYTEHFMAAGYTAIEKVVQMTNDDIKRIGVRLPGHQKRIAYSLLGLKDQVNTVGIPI

Row | IC50 [1] | IC50 [2] | IC50 [3] | inhibition [11] | inhibition [12] | Drug uptake [17] | Compound | Activity [4] | inhibition [5] | inhibition [6] | inhibition [7] | inhibition [8] | inhibition [9] | inhibition [10] | inhibition [13] | inhibition [14] | inhibition [15] | inhibition [16]
1 | 1.2 nM | 0.07 nM | 1 nM |  |  |  | Cc1nc(Nc2ncc(C(=O)Nc3c(C)cccc3Cl)s2)cc(N2CCN(CCO)CC2)n1 [DASATINIB] |  |  |  |  |  |  |  |  |  |  | 
2 | 1.1 nM | 0.1 nM | 1.1 nM | -5.6% | 16% |  | Cc1nc(Nc2ncc(C(=O)Nc3c(C)cccc3Cl)s2)cc(N2CCN(CCF)CC2)n1 | Non-toxic | 0.3% | 7.2% | 98.1% | 97% | 23.1% | 95.2% | 83.1% | 97.5% | 98.1% | 86%
3 |  |  |  |  |  |  | CN[C@@H]1C[C@H]2O[C@@](C)([C@@H]1OC)n1c3ccccc3c3c4c(c5c6ccccc6n2c5c31)C(=O)NC4 |  | 96.4% | 90% | 92.6% | 94.1% | 95.3% | 89.3% | 96.4% | 89.8% | 92.5% | 88.4%
4 |  |  |  |  |  | 1.1% | Cc1nc(Nc2ncc(C(=O)Nc3c(C)cccc3Cl)s2)cc(N2CCN(CC[18F])CC2)n1 |  |  |  |  |  |  |  |  |  |  | 
